Experiments:
[1] = Partition coefficient (logP); format: physicochemical; conditions: octanol/water
P388 [2] = experiment: Cytotoxic activity against P388 mouse lymphocytic leukemia cell line; format: functional; conditions: read-out: ED50 (the source's name)
P388 [3] = experiment: Cytotoxic activity against P388 mouse lymphocytic leukemia cell line (doxorubicin resistant).; format: functional; conditions: read-out: ED50 (the source's name)
J774 [4] = experiment: Cytotoxic activity against mouse macrophage cell line J7.VBL-1; format: functional; conditions: read-out: ED50 (the source's name)
J774.2 [5] = experiment: Cytotoxic activity against mouse macrophage cell line J774.2; format: functional; conditions: read-out: ED50 (the source's name)
J774 [6] = experiment: (§1) Cytotoxic activity against mouse macrophage cell line J7.COL-100.; format: functional; conditions: J774, read-out: ED50
Outline: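 Colchicine-resistant variant of mouse macrophage-like J774.2, kept in 100 μM colchicine. Cells were exposed with or without drug in triplicate per concentration for 72 h, ending before controls reached confluency, and then living cells were counted.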

[7] = Retention time of the compound.; format: ADME
J774 [8] = experiment: as §1; format: functional; conditions: read-out: ED50 (the source's name)
[9] = Retention time of the compound; NT-Not Tested; format: ADME
Tubulin (Bos taurus) [10] = target: T1, Tubulin (Bos taurus) (UniProt Q6B856+Q862L2+Q862F3); conditions: at 5 µM
Tubulin (Bos taurus) [11] = target: T1, Tubulin (Bos taurus); conditions: at 2 µM
Tubulin (Bos taurus) [12] = target: T1, Tubulin (Bos taurus); conditions: at 5 µM; remark: listed apart in the source
Tubulin (Bos taurus) [13] = target: T1, Tubulin (Bos taurus); conditions: at 2 µM; remark: listed apart in the source
J774.2 [14] = experiment: Cytotoxic activity against mouse macrophage cell line J774.2 after 72 hr; format: functional; conditions: J774.2, 72 h, read-out: ED50 (the source's name)
Outline: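 Mouse macrophage-like J774.2 (wild type) cells were incubated with or without drug for 72 h, before controls reached confluency, in triplicate per concentration.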

| logP [1] | tR [7] | ITP (Tubulin (Bos taurus) [10]; at 100 µM) | ITP (Tubulin (Bos taurus) [10]) | ITP (Tubulin (Bos taurus) [11]) | ITP (Tubulin (Bos taurus) [12]) | ITP (Tubulin (Bos taurus) [13]) | SMILES | EC50 (P388 [2]) | EC50 (P388 [3]) | EC50 (J774 [4]) | EC50 (J774.2 [5]) | EC50 (J774 [6]) | EC50 (J774 [8]) | tR [9] | EC50 (J774.2 [14]) |
| --- | --- | --- | --- | --- | --- | --- | --- | --- | --- | --- | --- | --- | --- | --- | --- |
| 1.72 | 5.4 min |  |  |  |  |  | COc1cc2c(c(OC)c1OC)-c1ccc(OC)c(=O)cc1[C@@H](NC(=O)C(F)(F)F)CC2 | 0.004 µM | 0.04 µM | 0.8 µM | 0.01 µM |  | 14 µM |  |  |
| 2.08 |  | 10% |  |  |  |  | COc1cc2c(c(OC)c1OC)-c1ccc(=O)c(OC)cc1C(NC(=O)C(F)(F)F)CC2 (configuration not stated) | 1.5 µM | 13 µM | > 20 µM | 3.9 µM |  |  | 5.9 min |  |
| 1.82 |  | 44% |  |  |  |  | COc1cc2c(c(OC)c1OC)-c1ccc(=O)c(O)cc1C(NC(=O)C(F)(F)F)CC2 (configuration not stated) | 3 µM | 6 µM | 20 µM | 3 µM |  | 4.9 µM |  |  |
| 1.7 | 5.1 min |  |  |  |  |  | COc1cc2c(c(OC)c1OC)-c1cc/c(=N/CCF)c(O)cc1C(NC(C)=O)CC2 (configuration not stated) | 0.023 µM | 0.47 µM | 4.8 µM | 0.15 µM |  | 32 µM |  |  |
| 0.3 | 4 min |  |  |  |  |  | COc1cc2c(c(OC)c1OC)-c1ccc(=N)c(O)cc1C(NC(C)=O)CC2 (configuration not stated) | 0.013 µM | 0.4 µM | 15 µM | 0.02 µM |  | 70 µM |  |  |
| 2.34 | 7.5 min |  |  |  |  |  | CC/N=c1/ccc2c(cc1O)C(NC(C)=O)CCc1cc(OC)c(OC)c(OC)c1-2 (configuration not stated) | 0.005 µM | 0.32 µM | 1.9 µM | 0.01 µM |  | 15 µM |  |  |
| 2.32 | 5.7 min |  | 82% | 42% | 79% | 48% | COc1cc2c(c(OC)c1OC)-c1ccc(=N)c(O)cc1C(NC(=O)C(F)(F)F)CC2 (configuration not stated) | 0.013 µM | 0.06 µM | 1.3 µM | 0.01 µM |  | 4.5 µM |  |  |
| 1.36 | 10.6 min |  | 45% | 15% | 35% | 30% | COc1cc2c(c(OC)c1OC)-c1cc/c(=N/CC(F)(F)F)c(O)cc1C(NC(=O)C(F)(F)F)CC2 (configuration not stated) | 0.05 µM | 0.09 µM | 2.9 µM |  |  | 8.8 µM |  | 0.2 µM |
| 1.45 | 7.4 min |  |  |  |  |  | COc1cc2c(c(OC)c1OC)-c1cc/c(=N/CC(F)(F)F)c(O)cc1C(NC(C)=O)CC2 (configuration not stated) | 0.051 µM | 0.9 µM | 17 µM | 0.19 µM |  | 50 µM |  |  |
| 2.61 | 5.3 min |  |  |  |  |  | COc1c(O)cc2c(c1OC)-c1ccc(SC)c(=O)cc1C(NC(=O)C(F)(F)F)CC2 (configuration not stated) |  |  |  |  |  |  |  |  |
| 0.48 | 3 min |  |  |  |  |  | COc1cc2c(c(OC)c1O)-c1ccc(OC)c(=O)cc1C(NC(C)=O)CC2 (configuration not stated) | 0.095 µM | 1.22 µM | 62.5 µM | 0.3 µM |  | 140 µM |  |  |

| SMILES | logP [1] | tR [7] | ITP (Tubulin (Bos taurus) [10]; at 100 µM) | ITP (Tubulin (Bos taurus) [10]) | ITP (Tubulin (Bos taurus) [11]) | ITP (Tubulin (Bos taurus) [12]) | ITP (Tubulin (Bos taurus) [13]) | EC50 (P388 [2]) | EC50 (P388 [3]) | EC50 (J774 [4]) | EC50 (J774.2 [5]) | EC50 (J774 [6]) | EC50 (J774 [8]) | tR [9] | EC50 (J774.2 [14]) |
| --- | --- | --- | --- | --- | --- | --- | --- | --- | --- | --- | --- | --- | --- | --- | --- |
| COc1cc2c(c(OC)c1OC)-c1ccc(=O)c(O)cc1C(NC(C)=O)CC2 (configuration not stated) | 1.2 |  |  |  |  |  |  | 1.2 µM | 10 µM | > 50 µM | 3.1 µM | > 1000 µM |  |  |  |
| COc1c(O)cc2c(c1OC)-c1ccc(SC)c(=O)cc1C(NC(C)=O)CC2 (configuration not stated) | 1.43 | 3.8 min |  |  |  |  |  |  |  |  |  |  |  |  |  |
| COc1cc2c(c(OC)c1OC)-c1ccc(=O)c(OC)cc1C(NC(C)=O)CC2 (configuration not stated) | 1 |  |  |  |  |  |  | 15 µM | 15 µM | > 50 µM | 5.6 µM |  |  | 3.9 min |  |
| COc1cc2c(c(OC)c1OC)-c1ccc(OC)c(=O)cc1[C@@H](NC(C)=O)CC2 [COLCHICINE] | 0.6 | 3.9 min |  |  |  |  |  | 0.012 µM | 0.47 µM | 17 µM | 0.06 µM |  | 200 µM |  |  |
| COc1cc2c(c(OC)c1O)-c1ccc(OC)c(=O)cc1C(NC(=O)C(F)(F)F)CC2 (configuration not stated) | 1.67 | 3.8 min |  | 35% | 17% | 47% | 24% | 0.04 µM | 0.12 µM | 5 µM | 0.04 µM |  | 10.5 µM |  |  |
